Data reported in article PMC3673543 (Biochemistry, 2012).

T1: Tat49-57 peptide, fluorescein/TAMRA FRET probe (HIV-1, UniProt P04608 49-57, not fully specified)
T1 chain: RKKRRQRRR


Columns and labels:
[1] = test system: HIV TAR RNA; assay: UV thermal denaturation of HIV TAR RNA with ligand; type: binding, HIV-1; settings: 100 mM KCl; for ΔTm (at rdr = 1): pH 6.8, TAR RNA 1 μM/strand; for Tm: ligand/HIV TAR RNA complex, rdr = 1, 10 mM SC, 0.5 mM EDTA, pH 6.8, TAR RNA 1 μM/strand
[2] = target: HIV TAR RNA; assay: Ethidium bromide displacement titration with Scatchard analysis; type: binding, HIV-1; settings: 100 mM KCl, 10 mM SC, 0.5 mM EDTA, pH 6.8; TAR RNA 200 nM/strand; EtBr 5 μM
Outline: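 Fluorescent intercalator displacement: test compound titrated into ethidium bromide (5 μM) plus HIV TAR RNA (200 nM/strand) in 10 mM SC, 0.5 mM EDTA, pH 6.8 with 100 mM KCl. Salt series run at 50, 100 and 150 mM KCl. Excitation 545 nm, emission 560–607 nm. Scatchard plot slope gives the association constant K. For the salt series, log K was plotted against log [KCl] and fitted linearly.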

[3] = target: HIV TAR RNA; assay: Ethidium bromide displacement; type: binding, HIV-1; settings: read-out: IC50 (ethidium bromide displacement); 100 mM KCl, 10 mM SC, 0.5 mM EDTA, pH 6.8; HIV TAR RNA 50 nM/strand
Outline: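 Ethidium bromide at 1.25 μM is excited at 545 nm, and emission is scanned from 560 to 607 nm before and after adding TAR RNA. Under these conditions, less than 20% of the ethidium bromide is bound. Fluorescence displacement titration with test compound follows in the same buffer.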

[4] = test system: HIVNL4-3; assay: Reverse transcriptase release into culture supernatant of MT-2 cells; type: cell-based, HIV
Outline: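 MT-2 cells (500,000/well) were preincubated 1 h at 37 °C with test compound at a non-toxic concentration (≤5% cell death), then infected with H9-grown HIV NL4-3 (100,000 cpm RT activity per well, MOI <1). Virus control was infected cells plus water. Supernatants from days 2, 4 and 6 were PEG-precipitated and lysed. RT was measured as 3H-dTTP incorporation (poly rA-oligo dT, 1 h, 37 °C), as cpm/ml. Three separate experiments, each in triplicate.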

[5] = test system: HIV; assay: Protection from HIV-induced cytopathic effect; type: cell-based; settings: for Maximum protection from HIV cytopathic effects: neutral red dye
Outline: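 MT-2 cells, a line highly susceptible to HIV and fully lysed by it, were used in triplicate wells. Finter's neutral red, a vital dye, served as read-out of inhibition of HIV-induced cytopathic effect, with water as control. Maximum percent protection was recorded together with the compound concentration at which it was reached.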

[6] = test system: tetraloop TAR RNA Mutant; assay: FID titration with Scatchard analysis on mutant TAR; type: binding, HIV-1; settings: mutant tetraloop TAR 200 nM/strand; 100 mM KCl, pH 6.8; EtBr 5 μM
Outline: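 Tetraloop TAR RNA–ethidium bromide complex in 100 mM KCl, 10 mM SC, 0.5 mM EDTA, pH 6.8, titrated with increasing test compound. The fall in fluorescence at 610 nm was followed. Normalized intensity was plotted against compound concentration, then transformed by Scatchard analysis to derive the binding constant.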

[7] = test system: MT-2 cells; assay: Toxicity against MT-2 cells; type: cell-based; settings: concentration where no more than 5% cell death
[8] = test system: TAR; settings: aminoglycosides targeted towards TAR binding; cited from earlier work
[9] = target: T1, Tat49-57 peptide, fluorescein/TAMRA …; assay: fluorescence intensity

Molecule | ΔTm (at rdr = 1) [1] [°C] | Tm [1] [°C] | K (binding constant from Scatchard analysis of FID) [2] [M⁻¹] | IC50 [3] [nM] | protection / suppression of RT release ([4]; day 2 post inoculation, vs virus control) | protection / suppression of RT release ([4]; day 4, vs virus control) | protection / suppression of RT release ([4]; day 6, vs virus control) | anti-HIV activity in the 96-well plate screening assay ([5]; HIV-induced cytopathic effect) | Ka (Scatchard analysis of FID titration) [6] | 5% Toxicity (CT5) [7] [µM] | concentration at which maximum protection was achieved ([5]; MT-2 cells, HIV cytopathic effect) [µM] | Maximum protection from HIV cytopathic effects ([5]; MT-2 cells) [%] | inhibitory effect [8] | ΔTm (at rdr = 1) ([1]; listed as neomycin) | apparent K (half saturation) [9] [nM]
NC[C@@H]1O[C@H](O[C@H]2[C@@H](O)[C@H](O[C@@H]3[C@@H](O)[C@H](N)C[C@H](N)[C@H]3O[C@H]3O[C@H](CN)[C@@H](O)[C@H](O)[C@H]3N)O[C@@H]2Cn2cc(COCc3cn(C[C@H]4O[C@@H](O[C@@H]5[C@@H](O)[C@H](N)C[C@H](N)[C@H]5O[C@H]5O[C@H](CN)[C@@H](O)[C@H](O)[C@H]5N)[C@H](O)[C@@H]4O[C@H]4O[C@@H](CN)[C@@H](O)[C@H](O)[C@H]4N)nn3)nn2)[C@H](N)[C@@H](O)[C@@H]1O [DPA51] | 10.2 | 79.1 | 1.17e+08 | 56 |  |  |  |  |  |  |  |  |  |  | 
NC[C@@H]1O[C@H](O[C@H]2[C@@H](O)[C@H](O[C@@H]3[C@@H](O)[C@H](N)C[C@H](N)[C@H]3O[C@H]3O[C@H](CN)[C@@H](O)[C@H](O)[C@H]3N)O[C@@H]2Cn2cc(-c3cccc(-c4cn(C[C@H]5O[C@@H](O[C@@H]6[C@@H](O)[C@H](N)C[C@H](N)[C@H]6O[C@H]6O[C@H](CN)[C@@H](O)[C@H](O)[C@H]6N)[C@H](O)[C@@H]5O[C@H]5O[C@@H](CN)[C@@H](O)[C@H](O)[C@H]5N)nn4)c3)nn2)[C@H](N)[C@@H](O)[C@@H]1O [DPA65] | 9.3 | 78.2 | 1.39e+08 | 36 | 40-67% | 68-73% | 24-27% | inactive to weakly active | ~ 10^7 M^−1 |  |  |  |  |  | 
NC[C@@H]1O[C@H](O[C@H]2[C@@H](O)[C@H](O[C@@H]3[C@@H](O)[C@H](N)C[C@H](N)[C@H]3O[C@H]3O[C@H](CN)[C@@H](O)[C@H](O)[C@H]3N)O[C@@H]2Cn2cc(CCCCc3cn(C[C@H]4O[C@@H](O[C@@H]5[C@@H](O)[C@H](N)C[C@H](N)[C@H]5O[C@H]5O[C@H](CN)[C@@H](O)[C@H](O)[C@H]5N)[C@H](O)[C@@H]4O[C@H]4O[C@@H](CN)[C@@H](O)[C@H](O)[C@H]4N)nn3)nn2)[C@H](N)[C@@H](O)[C@@H]1O [DPA54] | 8.2 | 77.1 | 2.61e+07 | 81 |  |  |  |  |  | 69 | 17 | 31 |  |  | 
NC[C@@H]1O[C@H](O[C@H]2[C@@H](O)[C@H](O[C@@H]3[C@@H](O)[C@H](N)C[C@H](N)[C@H]3O[C@H]3O[C@H](CN)[C@@H](O)[C@H](O)[C@H]3N)O[C@@H]2CO)[C@H](N)[C@@H](O)[C@@H]1O [Neomycin, Neomycin B tri-sulfate, reference compound] | 0.2 | 69.1 |  | 417 |  |  |  |  |  |  |  | 9 | less than 1 μM | no thermal stabilization | 
GGCAGAUCUGAGCCUGGGAGCUCUCUGCC (structured_RNA) [HIV-1 TAR RNA] |  |  |  |  |  |  |  |  |  |  |  |  |  |  | 86 ± 9
